Converted amounts (≈) assume the structure as drawn. The source made the active and inactive calls. No cut-off for these calls is given here.
Columns and labels:
[1] = tested on: Staphylococcus aureus; test: Antibacterial activity against Staphylococcus aureus ATCC 25923 after 24 hrs by NCCLS two fold broth microdilution method; assay type: functional; conditions: ATCC 25923, 24 h
How it was run: (§1)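 Two-fold serial broth microdilution in 96-well plates following NCCLS. Compounds were dissolved in DMSO as stocks, then diluted in Mueller–Hinton broth to final concentrations of 0.5–512 µg/mL. Plates were inoculated and incubated at 37 °C for 24 h, with growth read visually and spectrophotometrically. MIC was taken as the lowest concentration giving complete growth inhibition. Run in triplicate, with a DMSO-plus-inoculum solvent control.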

[2] = tested on: Staphylococcus aureus; test: Antibacterial activity against methicillin-resistant Staphylococcus aureus N315 after 24 hrs by NCCLS two fold broth microdilution method; assay type: functional; conditions: N315, 24 h
How it was run: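 Two-fold serial broth microdilution per NCCLS. Chloromycin and norfloxacin as reference drugs; DMSO with inoculum, no drug, as solvent control. Incubation 37 °C for 24 h. Growth read visually and spectrophotometrically. MIC is the lowest concentration completely inhibiting growth; triplicate.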

[3] = tested on: Bacillus subtilis; test: Antibacterial activity against Bacillus subtilis ATCC 21216 after 24 hrs by NCCLS two fold broth microdilution method; assay type: functional; conditions: ATCC 21216, 24 h; how it was run: as §1
[4] = tested on: Micrococcus luteus; test: Antibacterial activity against Micrococcus luteus ATCC 4698 after 24 hrs by NCCLS two fold broth microdilution method; assay type: functional; conditions: NCTC 2665, 24 h; how it was run: as §1
[5] = tested on: Bacillus; test: Antibacterial activity against Bacillus proteus ATCC 13315 after 24 hrs by NCCLS two fold broth microdilution method; assay type: functional; conditions: ATCC 13315, 24 h; how it was run: as §1
[6] = tested on: Escherichia coli; test: Antibacterial activity against Escherichia coli ATCC 8099 after 24 hrs by NCCLS two fold broth microdilution method; assay type: functional; conditions: ATCC 8099, 24 h
How it was run: (§2)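 Two-fold serial broth microdilution in 96-well plates following NCCLS. Plates were inoculated and incubated at 37 °C for 24 h, with growth read visually and spectrophotometrically. MIC was taken as the lowest concentration giving complete growth inhibition. Run in triplicate, with a DMSO-plus-inoculum solvent control.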

[7] = tested on: Pseudomonas aeruginosa; test: Antibacterial activity against Pseudomonas aeruginosa ATCC 27853 after 24 hrs by NCCLS two fold broth microdilution method; assay type: functional; conditions: ATCC 27853, 24 h; how it was run: as §2
[8] = tested on: Salmonella typhi; test: Antibacterial activity against Bacillus typhi after 24 hrs by NCCLS two fold broth microdilution method; assay type: functional, Salmonella enterica subsp. enterica serovar Typhi; conditions: Salmonella enterica
How it was run: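 Two-fold serial broth microdilution per NCCLS. DMSO stocks diluted in Mueller–Hinton broth to 512, 256, 128, 64, 32, 16, 8, 4, 2, 1, 0.5 µg/mL. Chloromycin and norfloxacin as reference drugs; DMSO with inoculum, no drug, as solvent control. Incubation 37 °C for 24 h. Growth read visually and spectrophotometrically. MIC is the lowest concentration completely inhibiting growth; triplicate.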

[9] = tested on: Candida albicans; test: Antifungal activity against Candida albicans ATCC 76615 after 24 hrs by NCCLS two fold broth microdilution method; assay type: functional; conditions: ATCC 76615, 24 h
How it was run: (§3)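 Two-fold serial microdilution following NCCLS. A spore suspension in sterile distilled water was prepared from one-day-old cultures grown on Sabouraud agar and adjusted to a final 1–5 × 10^3 spores/mL. DMSO stocks were diluted in RPMI 1640 to eleven concentrations (0.5–512 µg/mL), inoculated and held at 35 °C for 24 h. Growth was read visually and spectrophotometrically, MIC was the lowest concentration with complete inhibition, and runs were in triplicate.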

[10] = tested on: Pichia norvegensis; test: Antifungal activity against Candida mycoderma after 24 hrs by NCCLS two fold broth microdilution method; assay type: functional
[11] = tested on: Cyberlindnera jadinii; test: Antifungal activity against Candida utilis after 24 hrs by NCCLS two fold broth microdilution method; assay type: functional; conditions: Williopsis jadinii; how it was run: as §3
[12] = tested on: Saccharomyces cerevisiae; test: Antifungal activity against Saccharomyces cerevisiae after 24 hrs by NCCLS two fold broth microdilution method; assay type: functional; how it was run: as §3
[13] = tested on: Aspergillus flavus; test: Antifungal activity against Aspergillus flavus after 24 hrs by NCCLS two fold broth microdilution method; assay type: functional; how it was run: as §3
[14] = tested on: Aspergillus flavus; test: Potency index, ratio of Fluconazole MIC to compound MIC for Aspergillus flavus; assay type: functional
[15] = tested on: Calf thymus DNA; test: Binding affinity to calf thymus DNA assessed as increase in maximum absorption by UV-vis absorption spectra analysis; assay type: nucleic-acid assay; conditions: Bos taurus
How it was run: (§4)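 Calf thymus DNA was held at a fixed concentration and titrated with increasing amounts of compound. UV-vis absorption spectra were recorded, following the DNA absorption maximum at 260 nm.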

[16] = tested on: Calf thymus DNA; test: Binding affinity to calf thymus DNA assessed as hypochromic effect up to 1.6 10^-5 mol/L by UV-vis absorption spectra analysis; assay type: nucleic-acid assay; conditions: Bos taurus; how it was run: as §4
[17] = tested on: Calf thymus DNA; test: Binding affinity to calf thymus DNA assessed as hyperchromic effect up to 1.6 10^-5 mol/L by UV-vis absorption spectra analysis; assay type: nucleic-acid assay; conditions: Bos taurus; how it was run: as §4
[18] = tested on: Calf thymus DNA; test: Binding affinity to calf thymus DNA by UV-vis absorption spectra analysis; assay type: nucleic-acid assay; conditions: Bos taurus; how it was run: as §4
[19] = tested on: Calf thymus DNA; test: Inhibition of neutral red binding to calf thymus DNA up to 0.48 10^-5 mol/L by UV-vis absorption spectra analysis; assay type: nucleic-acid assay; conditions: Bos taurus
[20] = target: T1, Albumin (Homo sapiens, UniProt P02768); test: Binding affinity to human serum albumin up to 1.6 10^-5 mol/L by UV-vis absorption spectra analysis; assay type: ADME; conditions: isolated protein
[21] = target: T1, Albumin; test: Binding affinity to human serum albumin by fluorescence spectroscopic analysis; assay type: ADME; conditions: isolated protein
[22] = target: T1, Albumin; test: Binding affinity to human serum albumin assessed as Stern-Volmer quenching constant at 273 K by fluorescence spectroscopic analysis; assay type: ADME; conditions: isolated protein
How it was run: (§5)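 Intrinsic fluorescence of HSA (single Trp-214, emission peak 348 nm) was recorded with increasing compound concentration at several temperatures. Quenching data were fitted to the Stern-Volmer equation F0/F = 1 + KSV[Q] = 1 + Kqτ0[Q] to give KSV, and Kq was derived via τ0.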

[23] = target: T1, Albumin; test: Binding affinity to human serum albumin assessed as quenching constant at 273 K by fluorescence spectroscopic analysis; assay type: ADME; conditions: isolated protein; how it was run: as §5
[24] = target: T1, Albumin; test: Binding affinity to human serum albumin at 273 K by modified Stern-Volmer method; assay type: ADME; conditions: isolated protein
[25] = target: T1, Albumin; test: Binding affinity to human serum albumin at 273 K by scatchard plot analysis; assay type: ADME; conditions: isolated protein
[26] = target: T1, Albumin; test: Binding affinity to human serum albumin assessed as change in enthalpy at 273 K by van't Hoff plot analysis; assay type: ADME; conditions: isolated protein
[27] = target: T1, Albumin; test: Binding affinity to human serum albumin assessed as Gibbs free energy change at 273 K by van't Hoff plot analysis; assay type: ADME; conditions: isolated protein
[28] = target: T1, Albumin; test: Binding affinity to human serum albumin assessed as change in entropy at 273 K by van't Hoff plot analysis; assay type: ADME; conditions: isolated protein
[29] = tested on: Salmonella typhi; test: Potency index, ratio of Chloromycin MIC to compound MIC for Bacillus typhi; assay type: functional, Salmonella enterica subsp. enterica serovar Typhi
[30] = target: T1, Albumin; test: Binding affinity to human serum albumin assessed as Stern-Volmer quenching constant at 293 K by fluorescence spectroscopic analysis; assay type: ADME; conditions: isolated protein; how it was run: as §5
[31] = target: T1, Albumin; test: Binding affinity to human serum albumin assessed as Stern-Volmer quenching constant at 313 K by fluorescence spectroscopic analysis; assay type: ADME; conditions: isolated protein; how it was run: as §5
[32] = target: T1, Albumin; test: Binding affinity to human serum albumin assessed as quenching constant at 293 K by fluorescence spectroscopic analysis; assay type: ADME; conditions: isolated protein; how it was run: as §5
[33] = target: T1, Albumin; test: Binding affinity to human serum albumin assessed as quenching constant at 313 K by fluorescence spectroscopic analysis; assay type: ADME; conditions: isolated protein; how it was run: as §5
[34] = target: T1, Albumin; test: Binding affinity to human serum albumin at 293 K by modified Stern-Volmer method; assay type: ADME; conditions: isolated protein
[35] = target: T1, Albumin; test: Binding affinity to human serum albumin at 313 K by modified Stern-Volmer method; assay type: ADME; conditions: isolated protein
[36] = target: T1, Albumin; test: Binding affinity to human serum albumin at 293 K by scatchard plot analysis; assay type: ADME; conditions: isolated protein
[37] = target: T1, Albumin; test: Binding affinity to human serum albumin at 313 K by scatchard plot analysis; assay type: ADME; conditions: isolated protein
[38] = target: T1, Albumin; test: Binding affinity to human serum albumin assessed as Gibbs free energy change at 293 K by van't Hoff plot analysis; assay type: ADME; conditions: isolated protein
[39] = target: T1, Albumin; test: Binding affinity to human serum albumin assessed as Gibbs free energy change at 313 K by van't Hoff plot analysis; assay type: ADME; conditions: isolated protein

T1 sequence (P02768 whole entry): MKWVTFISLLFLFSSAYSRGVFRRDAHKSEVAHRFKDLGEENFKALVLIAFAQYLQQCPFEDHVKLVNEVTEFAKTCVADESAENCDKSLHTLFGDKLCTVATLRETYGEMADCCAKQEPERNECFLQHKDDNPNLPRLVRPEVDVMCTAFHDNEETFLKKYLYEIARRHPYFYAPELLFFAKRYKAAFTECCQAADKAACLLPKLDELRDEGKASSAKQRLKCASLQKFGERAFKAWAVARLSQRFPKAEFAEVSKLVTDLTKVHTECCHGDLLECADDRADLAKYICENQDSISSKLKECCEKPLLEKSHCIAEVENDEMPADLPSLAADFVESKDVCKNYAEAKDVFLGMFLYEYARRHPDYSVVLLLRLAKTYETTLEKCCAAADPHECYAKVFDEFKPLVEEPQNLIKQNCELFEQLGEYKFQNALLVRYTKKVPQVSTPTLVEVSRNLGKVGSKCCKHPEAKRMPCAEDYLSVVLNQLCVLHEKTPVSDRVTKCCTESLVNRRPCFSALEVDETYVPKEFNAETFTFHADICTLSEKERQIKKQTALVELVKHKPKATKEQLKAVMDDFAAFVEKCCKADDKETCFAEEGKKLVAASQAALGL

SMILES: CC(=O)Nc1ccc(S(=O)(=O)Cc2nc3ccccc3n2Cc2ccc(Cl)cc2Cl)cc1
- MIC [1]: 64 µg/mL (≈ 131 µM)
- MIC [2]: 128 µg/mL (≈ 262 µM)
- MIC [3]: 16 µg/mL (≈ 32.8 µM)
- MIC [4]: 128 µg/mL (≈ 262 µM)
- MIC [5]: 32 µg/mL (≈ 65.5 µM)
- MIC [6]: 8 µg/mL (≈ 16.4 µM)
- MIC [7]: 16 µg/mL (≈ 32.8 µM)
- MIC [8]: 4 µg/mL (≈ 8.19 µM)
- MIC [9]: 512 µg/mL (≈ 1050 µM)
- MIC [10]: 512 µg/mL (≈ 1050 µM)
- MIC [11]: 128 µg/mL (≈ 262 µM)
- MIC [12]: 128 µg/mL (≈ 262 µM)
- MIC [13]: 32 µg/mL (≈ 65.5 µM)
- Ratio [14]: 16
- Activity [15]: Dose-dependent effect
- Activity [16]: inactive
- Activity [17]: Active
- K [18]: 1.52 ×10⁴ L/mol
- inhibition [19]: Active
- Activity [20]: Active
- Activity [21]: Dose-dependent effect
- KSV [22]: 5.25 ×10⁴ L/mol
- Kq [23]: 8.2 ×10¹² L/mol/s
- Ka [24]: 11100 M⁻¹
- Kb [25]: 65600 M⁻¹
- deltaH [26]: -0.196 kcal/mol
- deltaG [27]: -5.0523 kcal/mol
- deltaS [28]: 74.429 J/mol/K
- Ratio [29]: 8
- KSV [30]: 4.08 ×10⁴ L/mol
- KSV [31]: 3.02 ×10⁴ L/mol
- Kq [32]: 6.38 ×10¹² L/mol/s
- Kq [33]: 4.72 ×10¹² L/mol/s
- Ka [34]: 10800 M⁻¹
- Ka [35]: 10600 M⁻¹
- Kb [36]: 59300 M⁻¹
- Kb [37]: 42100 M⁻¹
- deltaG [38]: -5.2682 kcal/mol
- deltaG [39]: -5.7639 kcal/mol

SMILES: Nc1ccc(S(=O)(=O)Cc2nc3ccccc3n2Cc2cccc(F)c2)cc1
- MIC [1]: 512 µg/mL (≈ 1290 µM)
- MIC [2]: 128 µg/mL (≈ 324 µM)
- MIC [3]: 512 µg/mL (≈ 1290 µM)
- MIC [4]: 512 µg/mL (≈ 1290 µM)
- MIC [5]: 256 µg/mL (≈ 647 µM)
- MIC [6]: 128 µg/mL (≈ 324 µM)
- MIC [7]: 512 µg/mL (≈ 1290 µM)
- MIC [8]: 512 µg/mL (≈ 1290 µM)
- MIC [9]: 128 µg/mL (≈ 324 µM)
- MIC [10]: 512 µg/mL (≈ 1290 µM)
- MIC [11]: 512 µg/mL (≈ 1290 µM)
- MIC [12]: 8 µg/mL (≈ 20.2 µM)
- MIC [13]: 256 µg/mL (≈ 647 µM)

From ChEMBL document CHEMBL4138085, “Design, synthesis and antimicrobial evaluation of novel benzimidazole-incorporated sulfonamide analogues” (Eur J Med Chem, 2017)
